The list is not random: actives were taken first. Their share in the collection is about 7.1%.
HUVEC inhibit = inhibitors of human endothelial cell proliferation; viability, % at 10 µM (by protocol); AID 648; hit rate 1.1% among 86,000; HUVEC proliferation, CellTiter-Glo luminescence, 72 h; stronger effect = lower value;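 active = viability at or below 30%; inactive = viability above 30%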;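 note: 100% = median luminescence of DMSO-only cell control wells on each plate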
HCT116 bCat-KO = beta-catenin-lacking colon tumor cell growth suppression. HCT116 beta-catenin knockout viability, CellTiter-Glo, 60 h; stronger effect = lower value. viability, % at 10 µM. hit rate 1.5% among 140,000. AID 818;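 active = viability at or under a set limit, the compound median less 4 SD, cut at about 6% in these data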;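 note: 0% = Hyamine 1622 control at 20 µM and 100% = untreated cell control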
H69AR inhibit = blocks growth of human H69AR lung tumor cells. AID 598. viability, % at 10 µM. hit rate 6% among 85,000. H69AR lung tumor viability, ATP luminescence, 72 h; stronger effect = lower value;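 active = viability at or below 40%; inactive = viability above 40%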;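 note: multidrug resistant small cell line overexpressing MRP-1 efflux transporter; 100% = mean luminescence of untreated control wells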
Cav3 T inh = blocks human Cav3.2 T-type calcium channel. O95180. Cav3.2-expressing cells, Fluo-4 calcium fluorescence FDSS; stronger effect = lower value. B-score at 10 µM. hit rate 4% among 100,000. AID 449739;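 active = single-dose well whose peak fluorescence ratio is a statistical outlier from its plate by either plate-standardised score or position-corrected B-score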
Lung fibro prol = blocks proliferation of human lung fibroblasts; hit rate 1.1% among 85,000; LL 47 human lung fibroblast viability, ATP luminescence; stronger effect = lower value; viability, % at 10 µM;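 active = viability at or below 50% in the single dose screen; inactive = viability above 50%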;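 note: compound exposure lasted 72 h before the ATP readout; 100% = median luminescence of untreated cell-only wells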
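Test system: LL 47 human lung fibroblasts; Quantity: 1,150 cells/well; Buffer or medium: IMEM plus 15% FBS; Dosing: tenfold compound dosing solution, DMSO at 0.1%; Timing: overnight cell rest, 72 h compound treatment at 37 °C; Detection: ATP-based CellTiter-Glo luminescent readout; Read-out basis: viability percentage against median untreated-cell control; Controls: cell-only wells, no compound.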
PTEN del growth = PTEN-deleted cell growth suppression. HCT116 PTEN-null viability, CellTiter-Glo, 60 h; stronger effect = lower value. viability, % at 10 µM. hit rate 1.2% among 140,000;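 active = viability at or below a set limit, 4 SD under the median of all tested compounds, cut at about 3.7% in these data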;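 note: PTEN knockout HCT116 line with beta catenin targeted HCT116 as companion control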
* hit, by the source's call.

For CC(/C=C/C=C/c1ccccc1)=N/NC(=O)CNc1ccc(C)cc1 the results were HCT116 bCat-KO 93, Cav3 T inh 0.1 and PTEN del growth 97.
CC1CC(C)CN(C(=O)C(NS(=O)(=O)c2ccc(Br)s2)c2ccccc2)C1 (centres undefined) was read as HCT116 bCat-KO 70 and PTEN del growth 64.
For Cc1cccc(C(C)Nc2ccc([N+](=O)[O-])cn2)c1 (centres undefined) the results were HCT116 bCat-KO 62, Cav3 T inh -4.3* and PTEN del growth 55.
`COc1ccc(C(=O)NCC(O)COc2ccc(C(C)(C)C)cc2)cc1[N+](=O)[O-]` (centres undefined) gave HCT116 bCat-KO 72 and PTEN del growth 75.
Screening CC(C)(C)S(=O)c1cccs1 (centres undefined) returned HUVEC inhibit 117, HCT116 bCat-KO 92, H69AR inhibit 102, Cav3 T inh 0.4, Lung fibro prol 101 and PTEN del growth 95.
For CCOC(=O)c1cnc(SCC(=O)c2ccc(C)cc2)nc1N the results were HUVEC inhibit 101, HCT116 bCat-KO 91, H69AR inhibit 92, Cav3 T inh -0.25, Lung fibro prol 100 and PTEN del growth 96.
Screening COc1ccc(CCn2c(=S)[nH]c3cc(C(=O)NCc4ccco4)ccc3c2=O)cc1OC returned HUVEC inhibit 7.3*, HCT116 bCat-KO 90, H69AR inhibit 4.4*, Lung fibro prol 76 and PTEN del growth 85.
Screening CCCN(CCC)S(=O)(=O)c1ccc(C(=O)Nc2nc3c(s2)CCc2ccccc2-3)cc1 returned HCT116 bCat-KO 3.1* and PTEN del growth 2.9*.
`CCCCN(CCCC)c1nc2ccccc2nc1C(C#N)C(=O)NCCCOC` (centres undefined) gave HUVEC inhibit 79, HCT116 bCat-KO 85, H69AR inhibit 83, Cav3 T inh -8.1*, Lung fibro prol 79 and PTEN del growth 103.
Oc1ccc(Nc2nc(N3CCCC3)c3ccccc3n2)cc1 was read as HUVEC inhibit 47, HCT116 bCat-KO 2.0*, H69AR inhibit 0.7*, Cav3 T inh -0.5, Lung fibro prol 2.5* and PTEN del growth 1.8*.
`CN(CC(=O)Nc1ccc(Cl)cc1)c1ccc(S(=O)(=O)N2CCCCC2)cc1[N+](=O)[O-]` gave HCT116 bCat-KO 37 and PTEN del growth 26.
Cc1ccc(Sc2ccc([N+](=O)[O-])cc2[N+](=O)[O-])nc1 was read as HCT116 bCat-KO 56 and PTEN del growth 64.
Screening COc1ccc(Nc2ncc(C(=O)N3CCN(Cc4ccccc4)CC3)c3ccccc23)cc1 returned HUVEC inhibit 52, HCT116 bCat-KO 3.9*, H69AR inhibit 62, Cav3 T inh -3.4, Lung fibro prol 78 and PTEN del growth 3.4*.
For O=C(Cc1ccc([N+](=O)[O-])cc1)Nc1ccc(O)cc1C(=O)O the results were HCT116 bCat-KO 99 and PTEN del growth 101.
`Oc1oc(-c2ccccc2)nc1/C=N/c1nccs1` gave HCT116 bCat-KO 91 and PTEN del growth 90.
For CC(C)CCN1CN(S(=O)(=O)c2cccs2)c2nc3ccccc3nc21 the results were HUVEC inhibit 80, HCT116 bCat-KO 80, H69AR inhibit 37*, Cav3 T inh 0.26, Lung fibro prol 94 and PTEN del growth 67.
O=C(CSc1nnc2ccccn12)Nc1nsc(-c2ccccc2)n1 was read as HCT116 bCat-KO 98 and PTEN del growth 101.
Screening CC1CCN(c2nc3c(c(=O)[nH]c(=O)n3C)n2Cc2ccccc2Cl)CC1 returned HUVEC inhibit 79, HCT116 bCat-KO 67, H69AR inhibit 67, Cav3 T inh -4.5*, Lung fibro prol 88 and PTEN del growth 79.
CCc1ccc(/C=C2\Oc3cc(OS(C)(=O)=O)ccc3C2=O)cc1 was read as HCT116 bCat-KO 82 and PTEN del growth 69.
Screening COc1cc(C(=O)N2CCCc3ccccc32)cc(OC)c1OC returned HUVEC inhibit 89, HCT116 bCat-KO 40, H69AR inhibit 25*, Cav3 T inh 1.1, Lung fibro prol 112 and PTEN del growth 36.
Screening COc1ccc(-n2c(N)c(C(=O)NCC3CCCO3)c3nc4ccccc4nc32)c(OC)c1 (centres undefined) returned HUVEC inhibit 67, HCT116 bCat-KO 48, H69AR inhibit 40*, Cav3 T inh -8*, Lung fibro prol 87 and PTEN del growth 46.
